Measurements as given in ChEMBL document CHEMBL5696444 (Nat Commun, 2017).
pIC50: −log10 of the molar value. Active and inactive are the calls of the source. The calls are words filed in the database; no cut-off is given here.

Experiments:
[1] = molecular target: Dual specificity protein kinase CLK2 (Homo sapiens, UniProt P49760); assay: Inhibition of N-terminal FLAG-tagged human CLK2 using ULight MBP peptide as substrate incubated for 10 mins in presence of ATP incubated for 45 mins by LANCE Ultra kinase assay
Chain of Dual specificity protein kinase CLK2 (P49760 whole entry): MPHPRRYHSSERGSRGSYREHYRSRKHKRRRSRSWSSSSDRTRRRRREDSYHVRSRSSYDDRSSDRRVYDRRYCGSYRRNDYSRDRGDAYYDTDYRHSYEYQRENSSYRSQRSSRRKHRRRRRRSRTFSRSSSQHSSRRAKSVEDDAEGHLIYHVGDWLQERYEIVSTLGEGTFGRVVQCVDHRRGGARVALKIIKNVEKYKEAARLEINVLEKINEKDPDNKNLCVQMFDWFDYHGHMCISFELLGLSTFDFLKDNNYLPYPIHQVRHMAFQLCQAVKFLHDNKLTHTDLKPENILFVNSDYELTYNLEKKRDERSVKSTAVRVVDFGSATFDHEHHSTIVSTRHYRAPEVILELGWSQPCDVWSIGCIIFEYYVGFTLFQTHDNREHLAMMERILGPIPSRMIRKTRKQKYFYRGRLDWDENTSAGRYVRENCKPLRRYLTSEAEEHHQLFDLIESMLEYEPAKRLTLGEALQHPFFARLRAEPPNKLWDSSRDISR

[2] = tested on: HCT-116; assay: Cytotoxicity against human HCT-116 cells assessed as inhibition of cell viability incubated for > 24 hrs; type: functional
[3] = molecular target: Dual specificity protein kinase CLK1 (Homo sapiens) (UniProt P49759); assay: Inhibition of CLK (unknown origin) in human HCT-116 cells assessed as SRSF1 level at 10 uM incubated for 6 hrs by immunoblot analysis; type: cell-based
Chain of Dual specificity protein kinase CLK1 (Homo sapiens) (P49759 whole entry, looked up): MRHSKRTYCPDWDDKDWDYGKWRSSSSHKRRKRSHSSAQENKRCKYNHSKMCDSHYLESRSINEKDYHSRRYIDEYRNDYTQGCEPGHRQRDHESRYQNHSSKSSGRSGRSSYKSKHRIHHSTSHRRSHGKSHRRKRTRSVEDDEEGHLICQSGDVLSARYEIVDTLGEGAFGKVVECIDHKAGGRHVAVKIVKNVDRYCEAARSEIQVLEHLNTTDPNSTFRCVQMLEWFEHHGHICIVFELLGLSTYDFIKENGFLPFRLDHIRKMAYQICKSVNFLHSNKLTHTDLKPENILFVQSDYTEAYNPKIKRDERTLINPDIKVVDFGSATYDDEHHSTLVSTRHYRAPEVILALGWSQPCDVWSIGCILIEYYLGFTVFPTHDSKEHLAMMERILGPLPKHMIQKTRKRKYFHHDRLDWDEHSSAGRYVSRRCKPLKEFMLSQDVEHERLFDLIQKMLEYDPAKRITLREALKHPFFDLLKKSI
In short: (§1)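 HCT116 cells were exposed to compound for 3 or 6 h, then lysed in 1× SDS sample buffer (0.16% SDS, Tris-HCl pH 6.8) and boiled 5 min. Lysates were run on 5–15% or 4–12% gradient gels and transferred to nitrocellulose or PVDF. Membranes were blocked in 5% milk or 3% BSA/TBS-T and probed overnight at 4 °C with anti-SR protein (16H3) or anti-phospho-SR (1H4, 1/1000), with GAPDH as loading control.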

[4] = molecular target: Dual specificity protein kinase CLK1 (Homo sapiens) (UniProt P49759); assay: Inhibition of CLK (unknown origin) in human HCT-116 cells assessed as SRSF4 level at 10 uM incubated for 6 hrs by immunoblot analysis; type: cell-based; in short: as §1
[5] = molecular target: Dual specificity protein kinase CLK1 (Homo sapiens) (UniProt P49759); assay: Inhibition of CLK (unknown origin) in human HCT-116 cells assessed as phospho SR level at 10 uM incubated for 6 hrs by immunoblot analysis; type: cell-based; in short: as §1
[6] = molecular target: Dual specificity protein kinase CLK1 (Homo sapiens) (UniProt P49759); assay: Inhibition of CLK (unknown origin) in human HCT-116 cells assessed as SRSF6 level at 10 uM incubated for 6 hrs by immunoblot analysis; type: cell-based; in short: as §1

Question: `CC(C)(C(=O)N1CCNCC1)c1ccc(C(=O)Nc2cn3cc(-c4ccncc4)ccc3n2)cc1` was tested. Which pIC50 [1] did it give?
Answer: 6.82

Question: How did the pIC50 [1] turn out when `CC(C)(CCc1nn[nH]n1)c1ccc(C(=O)Nc2cn3cc(C(F)(F)F)ccc3n2)cc1` was run?
Answer: 6.44

Question: How did the pIC50 [1] turn out when `CC(C)(CCc1nn[nH]n1)c1ccc(C(=O)Nc2cn3cc(-c4ccncc4)ccc3n2)cc1` was run?
Answer: 7.30

Question: Which results are given for `CCOC(=O)c1c(/C(C#N)=C\N)c2ccc(Cl)c(Cl)c2n1C`?
Answer: GI [2]: >50 µM; inhibition [3]: Active; inhibition [4]: Active; inhibition [5]: Active; inhibition [6]: Active

Question: How did the pIC50 [1] turn out when `CCN1CCN(C(=O)C(C)(C)c2ccc(C(=O)Nc3cn4cc(-c5ccncc5)ccc4n3)cc2)CC1` was run?
Answer: 7.82
